Experimental data from ChEMBL document CHEMBL1140578, “Solid-phase synthesis and biological evaluation of a uridinyl branched peptide urea library” (2007).
In brackets after ≈: the same amount, converted by molar mass. Activity calls are given as the source filed them. No cut-off for these calls is given here.

Tests used:
[1] = system: Enterococcus faecalis; test: Antimicrobial activity against Enterococcus faecalis; format: functional, organism-based
[2] = system: Escherichia coli; test: Antimicrobial activity against Escherichia coli K12; format: functional, organism-based
[3] = system: Bacillus anthracis; test: Antimicrobial activity against Bacillus anthracis Sterne; format: functional, organism-based
[4] = system: Bacillus subtilis; test: Antimicrobial activity against Bacillus subtilis; format: functional, organism-based
[5] = system: Staphylococcus aureus; test: Antimicrobial activity against methicillin-susceptible Staphylococcus aureus; format: functional, organism-based
[6] = system: Mycobacterium tuberculosis; test: Antituberculosis activity against Mycobacterium tuberculosis H37Rv by micro-broth dilution method; format: functional
In short: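 M. tuberculosis H37Rv grown in Middlebrook 7H9 ADC medium and tested by microbroth dilution per CLSI guidelines, with 2×10^4 bacteria per well. Compounds were dissolved and diluted in DMSO (4 μl into 196 μl). The primary screen used 20, 10 and 5 μg/ml based on recovered yield. Resynthesized compounds were run as 1:1 serial dilutions from 200 to 1.56 μg/ml to give MIC90. Controls were no drug and isoniazid.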

Structure (SMILES) | Activity [1] | Activity [2] | Activity [3] | Activity [4] | Activity [5] | MIC90 [6] [µg/mL]
COc1ccc(NC(=O)N[C@@H](Cc2c[nH]c3ccccc23)C(=O)N[C@@H](CNC(=O)[C@@H](N)Cc2c[nH]c3ccccc23)C(=O)NC[C@H]2O[C@@H](n3ccc(=O)[nH]c3=O)[C@H](O)[C@@H]2O)cc1 | inactive | inactive | inactive | inactive | inactive | 12.5 (≈ 14.7 µM)
CCCNC(=O)N[C@@H](Cc1c[nH]c2ccccc12)C(=O)N[C@@H](CNC(=O)[C@@H](N)Cc1c[nH]c2ccccc12)C(=O)NC[C@H]1O[C@@H](n2ccc(=O)[nH]c2=O)[C@H](O)[C@@H]1O | inactive | inactive | inactive | inactive | inactive | 100 (≈ 127 µM)
CCCCCCNC(=O)N[C@@H](Cc1c[nH]c2ccccc12)C(=O)N[C@@H](CNC(=O)[C@@H](N)Cc1c[nH]c2ccccc12)C(=O)NC[C@H]1O[C@@H](n2ccc(=O)[nH]c2=O)[C@H](O)[C@@H]1O | inactive | inactive | inactive | inactive | inactive | 25 (≈ 30.2 µM)
CSCC[C@H](NC(=O)NCCc1ccccc1)C(=O)N[C@@H](CNC(=O)[C@@H](N)Cc1ccc([N+](=O)[O-])cc1)C(=O)NC[C@H]1O[C@@H](n2ccc(=O)[nH]c2=O)[C@H](O)[C@@H]1O | inactive | inactive | inactive | inactive | inactive | 100 (≈ 125 µM)
CC(=O)c1cccc(NC(=O)N[C@@H](Cc2c[nH]c3ccccc23)C(=O)N[C@@H](CNC(=O)[C@@H](N)CC(N)=O)C(=O)NC[C@H]2O[C@@H](n3ccc(=O)[nH]c3=O)[C@H](O)[C@@H]2O)c1 | inactive | inactive | inactive | inactive | inactive | > 200
CC(=O)c1cccc(NC(=O)N[C@@H](Cc2c[nH]c3ccccc23)C(=O)N[C@@H](CNC(=O)[C@@H](N)Cc2c[nH]c3ccccc23)C(=O)NC[C@H]2O[C@@H](n3ccc(=O)[nH]c3=O)[C@H](O)[C@@H]2O)c1 | inactive | inactive | inactive | inactive | inactive | 50 (≈ 57.9 µM)
COc1ccc(NC(=O)N[C@@H](Cc2ccc(O)cc2)C(=O)N[C@@H](CNC(=O)[C@@H](N)Cc2ccc([N+](=O)[O-])cc2)C(=O)NC[C@H]2O[C@@H](n3ccc(=O)[nH]c3=O)[C@H](O)[C@@H]2O)cc1 | inactive | inactive | inactive | inactive | inactive | 12.5 (≈ 15 µM)
N[C@@H](Cc1c[nH]c2ccccc12)C(=O)NC[C@H](NC(=O)[C@H](Cc1c[nH]c2ccccc12)NC(=O)NCCc1ccccc1)C(=O)NC[C@H]1O[C@@H](n2ccc(=O)[nH]c2=O)[C@H](O)[C@@H]1O | inactive | inactive | inactive | inactive | inactive | 50 (≈ 58.9 µM)
CCCCCCNC(=O)N[C@@H](Cc1ccc(O)cc1)C(=O)N[C@@H](CNC(=O)[C@@H](N)Cc1c[nH]c2ccccc12)C(=O)NC[C@H]1O[C@@H](n2ccc(=O)[nH]c2=O)[C@H](O)[C@@H]1O | inactive | inactive | inactive | inactive | inactive | 12.5 (≈ 15.5 µM)
